Measured values reported in ChEMBL document CHEMBL1123659, “2-Phenylindoles. Effect of N-benzylation on estrogen receptor affinity, estrogenic properties, and mammary tumor inhibiting activity” (J Med Chem, 1987).
Where “and” joins values, the source holds several entries; their conditions need not be identical. Equal values may be shown once. Values belong to the compound of their own block, whether it stands above or below them.

Assays:
[1] = target: T1, Estrogen receptor (Mus musculus) (UniProt O08537+P19785); assay: Anti-estrogenic activity as Uterus dry weight (mg)/body weight (g) *100 in mice at 125 ug; assay type: functional, tissue-based
Summary of the method: (§1)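 Immature mice, sc injection on three consecutive days of test compound together with a standard 0.4 µg estrone per animal and day. Dose per animal. Control animals got vehicle. Killed 24 h after the last injection. Uteri Bouin-fixed, cleaned, washed in alcoholic LiCl, dried at 100 °C for 24 h and weighed. Read-out is uterine dry weight (mg)/body weight (g) ×100, mean of 10 animals ± SD.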

[2] = target: T1, Estrogen receptor (Mus musculus); assay: Estrogenic activity as Uterus dry weight (mg)/body weight (g) *100 in mice at 5 ug
[3] = target: T1, Estrogen receptor (Mus musculus); assay: Anti-estrogenic activity as Uterus dry weight (mg)/body weight (g) *100 in mice at 25 ug; assay type: functional, tissue-based; summary of the method: as §1
[4] = target: T1, Estrogen receptor (Mus musculus); assay: Percent inhibition of estrone-stimulated uterine growth in mice; assay type: functional; parameters: concentration or dose not given beside the values; conditions: concentration not given here
Summary of the method: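 Mouse antiuterotrophic test. Immature mice injected sc on three consecutive days with 0.4 µg estrone plus increasing doses per animal of test compound. Dry uterine weight/body weight ×100 determined 24 h after the last injection, 10 animals per group. Inhibition (%) = 100 − [(E_S,T − E_V)/(E_S − E_V)] ×100, where E_S is estrone alone and E_V is vehicle. Significance by Mann-Whitney U-test.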

[5] = target: T1, Estrogen receptor (Mus musculus); assay: Anti-estrogenic activity as Uterus dry weight (mg)/body weight (g) *100 in mice at 5 ug; assay type: functional, tissue-based; summary of the method: as §1
[6] = target: T1, Estrogen receptor (Mus musculus); assay: Estrogenic activity as Uterus dry weight (mg)/body weight (g) *100 in mice at 625 ug
[7] = target: T1, Estrogen receptor (Mus musculus); assay: Anti-estrogenic activity as Uterus dry weight (mg)/body weight (g) *100 in mice at 1 ug; assay type: functional, tissue-based; summary of the method: as §1
[8] = target: T1, Estrogen receptor (Mus musculus); assay: (§2) Estrogenic activity as Uterus dry weight (mg)/body weight (g) *100 in mice with 0.4 ug estrone; assay type: functional, tissue-based
Summary of the method: (§3)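 Immature mice given 0.4 µg estrone per animal sc on three consecutive days. Control animals got vehicle. Killed 24 h after the last injection. Uteri fixed in Bouin, dried at 100 °C for 24 h and weighed. Result expressed as uterine dry weight (mg)/body weight (g) ×100, mean of 10 animals ± SD.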

[9] = target: T1, Estrogen receptor (Mus musculus); assay: Estrogenic activity as Uterus dry weight (mg)/body weight (g) *100 in mice at 25 ug
[10] = target: Estrogen receptor (Bos taurus) (UniProt Q9XSB5+P49884); assay: Relative binding affinity for the calf uterine estrogen receptor by 17-beta-[3H]-estradiol displacement.; assay type: protein assay
Summary of the method: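 Calf uterine cytosol (105000g supernatant, 3 mg/mL protein final) in Tris-EDTA-NaN3 buffer, pH 7.5. Incubated with 5 nM 17β-[3H]estradiol and 10^-9–10^-5 M competitor for 18 h at 4 °C. Dextran-coated charcoal added for 90 min, then supernatant radioactivity counted. Nonspecific binding taken with 5 µM estradiol. RBA = molar ratio of estradiol to competitor at 50% displacement ×100.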

[11] = target: T1, Estrogen receptor (Mus musculus); assay: as §2; assay type: functional, tissue-based; summary of the method: as §3; remark: listed apart in the source
[12] = test system: MDA-MB-231; assay: Effect on [3H]thymidine incorporation into estrogen receptor negative MDA-MB 231 human breast carcinoma cells at 1*10e-5 M (ex 1); assay type: functional
[13] = test system: MCF7; assay: Effect on [3H]thymidine incorporation into estrogen receptor positive MCF-7 human breast carcinoma cells at 10e-6 M (ex 2)
[14] = test system: MCF7; assay: Effect on [3H]thymidine incorporation into estrogen receptor positive MCF-7 human breast carcinoma cells at 10e-5 M (ex 1); assay type: functional
Summary of the method: (§4)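 MCF-7 cells kept in MEM with 5% charcoal-stripped newborn calf serum for two weeks. About 2×10^4 cells per well plated, then one day later exposed to compound in 0.1% ethanol. Ethanol-only controls. Medium changed on day 4. Three days later cells labelled with 1 µCi [3H]thymidine per well for 2 h. TCA-insoluble radioactivity per dish counted, mean of six dishes ± SD, expressed as % T/C.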

[15] = test system: MCF7; assay: Effect on [3H]thymidine incorporation into estrogen receptor positive MCF-7 human breast carcinoma cells at 10e-7 M (ex 2)
[16] = test system: MDA-MB-231; assay: Effect on [3H]thymidine incorporation into estrogen receptor negative MDA-MB 231 human breast carcinoma cells at 5*10e-6 M; assay type: functional
[17] = test system: MDA-MB-231; assay: Effect on [3H]thymidine incorporation into estrogen receptor negative MDA-MB 231 human breast carcinoma cells at 1*10e-6 M; assay type: functional
[18] = target: T1, Estrogen receptor (Mus musculus); assay: as §2; assay type: functional, tissue-based; summary of the method: as §3; remark: listed apart in the source
[19] = test system: MCF7; assay: Effect on [3H]thymidine incorporation into estrogen receptor positive MCF-7 human breast carcinoma cells at 10e-6 M (ex 1); assay type: functional; summary of the method: as §4
[20] = test system: MCF7; assay: Effect on [3H]thymidine incorporation into estrogen receptor positive MCF-7 human breast carcinoma cells at 10e-7 M (ex 1); assay type: functional; summary of the method: as §4
[21] = target: T1, Estrogen receptor (Mus musculus); assay: as §2; assay type: functional, tissue-based; summary of the method: as §3; remark: listed apart in the source
[22] = target: T1, Estrogen receptor (Mus musculus); assay: Anti-estrogenic activity as Uterus dry weight (mg)/body weight (g) *100 in mice at 250 ug; assay type: functional, tissue-based; summary of the method: as §1
[23] = target: T1, Estrogen receptor (Mus musculus); assay: Anti-estrogenic activity as Uterus dry weight (mg)/body weight (g) *100 in mice at 625 ug; assay type: functional, tissue-based; summary of the method: as §1
[24] = target: T1, Estrogen receptor (Mus musculus); assay: Anti-estrogenic activity as Uterus dry weight (mg)/body weight (g) *100 in mice at 75 ug; assay type: functional, tissue-based; summary of the method: as §1
[25] = test system: MCF7; assay: Effect on [3H]thymidine incorporation into estrogen receptor positive MCF-7 human breast carcinoma cells at 10e-6 M (ex 2); assay type: functional; summary of the method: as §4
[26] = test system: MCF7; assay: Effect on [3H]thymidine incorporation into estrogen receptor positive MCF-7 human breast carcinoma cells at 10e-7 M (experiment 2); assay type: functional; summary of the method: as §4
[27] = test system: MCF7; assay: Effect on [3H]-thymidine incorporation into estrogen receptor positive MCF-7 human breast carcinoma cells at 10e-7 M (ex 1); assay type: functional; summary of the method: as §4
[28] = test system: MCF7; assay: Effect on [3H]-thymidine incorporation into estrogen receptor positive MCF-7 human breast carcinoma cells at 10e-6 M (exp 1); assay type: functional; summary of the method: as §4
[29] = in the assay text read “Estrogenic activity” for “Anti-estrogenic activity”

T1 sequence (O08537 whole entry, looked up): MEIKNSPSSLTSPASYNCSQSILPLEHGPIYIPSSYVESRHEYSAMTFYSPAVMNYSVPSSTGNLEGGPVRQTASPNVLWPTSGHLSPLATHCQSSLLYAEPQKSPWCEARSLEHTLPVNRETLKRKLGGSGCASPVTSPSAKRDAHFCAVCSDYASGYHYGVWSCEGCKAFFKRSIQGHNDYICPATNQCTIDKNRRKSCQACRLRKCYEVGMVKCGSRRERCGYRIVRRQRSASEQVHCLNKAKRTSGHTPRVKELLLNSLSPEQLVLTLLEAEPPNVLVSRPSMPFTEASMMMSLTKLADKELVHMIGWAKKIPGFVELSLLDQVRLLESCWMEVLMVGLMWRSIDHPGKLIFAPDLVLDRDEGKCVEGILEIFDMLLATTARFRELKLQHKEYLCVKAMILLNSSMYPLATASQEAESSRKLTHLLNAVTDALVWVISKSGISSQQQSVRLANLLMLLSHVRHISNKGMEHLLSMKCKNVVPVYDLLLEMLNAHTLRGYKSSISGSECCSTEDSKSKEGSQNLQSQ
T1 sequence (P19785 whole entry, looked up): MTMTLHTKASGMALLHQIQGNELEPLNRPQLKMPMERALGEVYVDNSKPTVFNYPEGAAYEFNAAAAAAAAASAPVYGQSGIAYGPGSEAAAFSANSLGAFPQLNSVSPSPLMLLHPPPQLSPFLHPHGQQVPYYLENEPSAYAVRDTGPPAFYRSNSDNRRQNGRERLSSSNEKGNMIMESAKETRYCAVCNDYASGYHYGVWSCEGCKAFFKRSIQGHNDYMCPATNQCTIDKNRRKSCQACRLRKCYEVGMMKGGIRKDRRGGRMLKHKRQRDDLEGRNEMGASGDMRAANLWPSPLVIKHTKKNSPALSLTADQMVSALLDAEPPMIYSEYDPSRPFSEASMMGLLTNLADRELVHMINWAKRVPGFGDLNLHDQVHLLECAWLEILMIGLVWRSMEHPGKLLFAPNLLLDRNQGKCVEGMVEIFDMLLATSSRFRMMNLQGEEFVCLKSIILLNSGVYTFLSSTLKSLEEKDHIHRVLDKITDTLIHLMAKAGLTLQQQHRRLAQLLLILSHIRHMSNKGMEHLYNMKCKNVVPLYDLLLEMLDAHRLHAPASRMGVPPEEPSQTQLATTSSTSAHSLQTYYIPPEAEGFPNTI

SMILES: CC(=O)Oc1ccc(-c2c(C)c3cc(OC(C)=O)ccc3n2Cc2ccc(C)cc2)cc1
Activity [1]: 36
Activity [1, 29]: 32.9
Activity [2]: 14.4
Activity [3]: 42.5
inhibition [4]: 16% and < 35%
Activity [5]: 46.3
Activity [6]: 40
Activity [7]: 49.2
Activity [8]: 46.5 and 47.8
Activity [9]: 20.3

SMILES: COc1ccc(Cn2c(-c3ccc(OC(C)=O)cc3)c(C)c3cc(OC(C)=O)ccc32)cc1
Activity [1]: 40.1
Activity [1, 29]: 30.9
Activity [2]: 14.3
Activity [3]: 46.8
inhibition [4]: 23%
Activity [5]: 47.4
Activity [6]: 45
Activity [7]: 47.1
Activity [8]: 47.8
Activity [11]: 52.2
Activity [9]: 14.7

SMILES: Cc1c(-c2ccc(O)cc2)n(Cc2ccc(C#N)cc2)c2ccc(O)cc12
T/C [12]: 11 ×10^4 per dish
T/C [13]: 7.8 ×10^4 per dish
T/C [14]: 1.3 ×10^4 per dish
T/C [15]: 17.3 ×10^4 per dish
relative binding affinity (RBA) [10]: 14
T/C [16]: 10.5 ×10^4 per dish
T/C [17]: 10.5 ×10^4 per dish

SMILES: CC(=O)Oc1ccc(-c2c(C)c3ccc(OC(C)=O)cc3n2Cc2ccccc2)cc1
Activity [1]: 44.6
Activity [1, 29]: 32.4
Activity [2]: 12.3
Activity [3]: 52.1
inhibition [4]: 11%
Activity [5]: 50.4
Activity [6]: 32.6
Activity [7]: 54.2
Activity [11]: 46.5
Activity [18]: 48.2
Activity [9]: 17.1

SMILES: Cc1c(-c2ccc(O)cc2)n(C(=O)c2ccccc2)c2ccc(O)cc12
relative binding affinity (RBA) [10]: 2.4

SMILES: CC(=O)Oc1ccc(-c2c(C)c3cc(OC(C)=O)ccc3n2Cc2ccccc2)cc1
Activity [21]: 48.2
Activity [1]: 34.7
Activity [1, 29]: 30.7
Activity [2]: 13.3
Activity [3]: 42.8
inhibition [4]: 17% and < 42%
Activity [5]: 48.7
Activity [6]: 38.1
Activity [7]: 49.9
Activity [11]: 47.4
Activity [9]: 22.6

SMILES: Cc1c(-c2ccc(O)cc2)n(CC2CCCCC2)c2ccc(O)cc12
relative binding affinity (RBA) [10]: 5.2

SMILES: CC(=O)Oc1ccc(-c2c(C)c3cc(OC(C)=O)ccc3n2Cc2ccc(C#N)cc2)cc1
Activity [1]: 30.5
Activity [1, 29]: 20
Activity [22]: 30.4
Activity [2]: 14
Activity [3]: 37.9
Activity [6]: 27.4
Activity [23]: 31.5
Activity [24]: 34.1
Activity [8]: 43.7
Activity [11]: 48.2
Activity [9]: 15.1

SMILES: Cc1c(-c2ccc(O)cc2)n(Cc2c(Cl)cccc2Cl)c2ccc(O)cc12
relative binding affinity (RBA) [10]: 3.6

SMILES: CC/C(=C(\c1ccccc1)c1ccc(OCCN(C)C)cc1)c1ccccc1 [TAMOXIFEN]
T/C [25]: 5.3 ×10^4 per dish
T/C [26]: 6.7 ×10^4 per dish and 10.8 ×10^4 per dish
T/C [27]: 4.5 ×10^4 per dish
T/C [28]: 2.2 ×10^4 per dish

SMILES: CC(=O)Oc1ccc(-c2c(C)c3ccc(OC(C)=O)cc3n2-c2ccccc2)cc1
Activity [1]: 32.4
Activity [1, 29]: 26.4
Activity [2]: 13.4
Activity [3]: 43.5
inhibition [4]: 33%
Activity [5]: 41
Activity [6]: 34.8
Activity [7]: 43.2
Activity [8]: 42
Activity [11]: 42
Activity [9]: 17.8

Second part, led by results:

relative binding affinity (RBA) [10]: 7.5
SMILES: Cc1c(-c2ccc(O)cc2)n(-c2ccccc2)c2cc(O)ccc12

relative binding affinity (RBA) [10]: 5.1
SMILES: Cc1c(-c2ccc(O)cc2)n(Cc2cccc(Cl)c2)c2ccc(O)cc12

relative binding affinity (RBA) [10]: 11
SMILES: Cc1c(-c2ccc(O)cc2)n(Cc2ccccc2)c2cc(O)ccc12

relative binding affinity (RBA) [10]: 11
SMILES: Cc1ccc(Cn2c(-c3ccc(O)cc3)c(C)c3cc(O)ccc32)cc1

relative binding affinity (RBA) [10]: 16
SMILES: Cc1c(-c2ccc(O)cc2)n(Cc2ccccc2)c2ccc(O)cc12
T/C [19]: 17.4 ×10^4 per dish
T/C [20]: 20.3 ×10^4 per dish

relative binding affinity (RBA) [10]: 8
SMILES: Cc1c(-c2ccc(O)cc2)n(Cc2ccc(Cl)cc2)c2ccc(O)cc12

relative binding affinity (RBA) [10]: 3
SMILES: Cc1c(-c2cccc(O)c2)n(Cc2ccccc2)c2ccc(O)cc12

relative binding affinity (RBA) [10]: 0.55
SMILES: Cc1c(-c2ccc(O)cc2)n(Cc2ccccc2)c2ccccc12

relative binding affinity (RBA) [10]: 2.6
SMILES: Cc1c(-c2ccccc2)n(Cc2ccccc2)c2ccc(O)cc12

relative binding affinity (RBA) [10]: 6.6
SMILES: Cc1cccc(Cn2c(-c3ccc(O)cc3)c(C)c3cc(O)ccc32)c1

relative binding affinity (RBA) [10]: 9
SMILES: Cc1c(-c2ccc(O)cc2)n(-c2ccccc2)c2ccc(O)cc12

relative binding affinity (RBA) [10]: 8.7
SMILES: Cc1c(-c2ccc(O)cc2)n(Cc2ccccc2Cl)c2ccc(O)cc12

relative binding affinity (RBA) [10]: 2
SMILES: Cc1c(-c2ccc(O)cc2)n(CCc2ccccc2)c2ccc(O)cc12

relative binding affinity (RBA) [10]: 8
SMILES: Cc1c(-c2ccc(O)cc2)n(Cc2ccc(O)cc2)c2ccc(O)cc12
